ChEMBL document CHEMBL4251567 (Eur J Med Chem, 2018)

Columns and labels:
Histone deacetylase = test: Inhibition of HDAC in human HeLa-S3 cell lysates preincubated for 15 mins followed by HDAC-Glo substrate addition measured after 35 mins by fluorimetric method; type: protein assay
[1] = target: T1, Histone deacetylase (Homo sapiens) (UniProt Q13547+O15379+Q9UBN7+Q92769+Q9UQL6+Q8WUI4+Q9BY41+Q96DB2+P56524+Q9UKV0+Q969S8); test: Inhibition of HDAC in human HeLa-S3 cell lysates assessed as residual activity at 1 x 10^-5 M preincubated for 15 mins followed by HDAC-Glo substrate addition measured after 35 mins by […] relative to control; type: protein assay
Summary of the method: (§1)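 Lysate (1 μg total protein) in HDAC-Glo buffer was preincubated with inhibitor in DMSO for 15 min at room temperature. HDAC-Glo substrate/developer reagent was added and luminescence read after 35 min. Concentrations are final. Signal corrected for a no-lysate blank; % of DMSO control.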

[2] = target: T1, Histone deacetylase (Homo sapiens); test: Inhibition of HDAC in human HeLa-S3 cell lysates assessed as residual activity at 5 x 10^-6 M preincubated for 15 mins followed by HDAC-Glo substrate addition measured after 35 mins by fluorimetric method relative to control; type: protein assay; summary of the method: as §1
[3] = target: T1, Histone deacetylase (Homo sapiens); test: Inhibition of HDAC in human HeLa-S3 cell lysates assessed as residual activity at 2.5 x 10^-6 M preincubated for 15 mins followed by HDAC-Glo substrate addition measured after 35 mins by […] relative to control; type: protein assay; summary of the method: as §1
[4] = target: T1, Histone deacetylase (Homo sapiens); test: Inhibition of HDAC in human HeLa-S3 cell lysates assessed as residual activity at 1.25 x 10^-6 M preincubated for 15 mins followed by HDAC-Glo substrate addition measured after 35 mins by […] relative to control; type: protein assay; summary of the method: as §1
[5] = target: T1, Histone deacetylase (Homo sapiens); test: Inhibition of HDAC in human HeLa-S3 cell lysates assessed as residual activity at 6.25 x 10^-6 M preincubated for 15 mins followed by HDAC-Glo substrate addition measured after 35 mins by […] relative to control; type: protein assay
[6] = target: Histone deacetylase 1 (Homo sapiens) (UniProt Q13547); test: Inhibition of HDAC1 in human HeLa-S3 cell lysates assessed as remaining activity at […] preincubated for 15 mins followed by HDAC-Glo substrate addition measured after 30 to 40 mins by […] relative to control
Sequence of Histone deacetylase 1 (Homo sapiens) (Q13547 whole entry): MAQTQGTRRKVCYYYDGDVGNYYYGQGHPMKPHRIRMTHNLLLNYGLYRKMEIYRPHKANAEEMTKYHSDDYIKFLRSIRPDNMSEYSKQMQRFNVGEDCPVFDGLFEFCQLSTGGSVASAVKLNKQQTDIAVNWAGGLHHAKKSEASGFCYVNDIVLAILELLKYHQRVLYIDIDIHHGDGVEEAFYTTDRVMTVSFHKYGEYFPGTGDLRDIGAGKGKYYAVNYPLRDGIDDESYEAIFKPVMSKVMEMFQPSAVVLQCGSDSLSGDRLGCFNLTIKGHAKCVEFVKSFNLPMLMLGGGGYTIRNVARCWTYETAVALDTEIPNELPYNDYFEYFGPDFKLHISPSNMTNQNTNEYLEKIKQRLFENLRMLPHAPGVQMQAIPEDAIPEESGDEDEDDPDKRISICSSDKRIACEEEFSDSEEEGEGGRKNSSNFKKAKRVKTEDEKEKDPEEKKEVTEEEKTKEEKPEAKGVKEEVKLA

[7] = target: Histone deacetylase 2 (Homo sapiens) (UniProt Q92769); test: Inhibition of HDAC2 in human HeLa-S3 cell lysates assessed as remaining activity at […] preincubated for 15 mins followed by HDAC-Glo substrate addition measured after 30 to 40 mins by […] relative to control
Sequence of Histone deacetylase 2 (Homo sapiens) (Q92769 whole entry): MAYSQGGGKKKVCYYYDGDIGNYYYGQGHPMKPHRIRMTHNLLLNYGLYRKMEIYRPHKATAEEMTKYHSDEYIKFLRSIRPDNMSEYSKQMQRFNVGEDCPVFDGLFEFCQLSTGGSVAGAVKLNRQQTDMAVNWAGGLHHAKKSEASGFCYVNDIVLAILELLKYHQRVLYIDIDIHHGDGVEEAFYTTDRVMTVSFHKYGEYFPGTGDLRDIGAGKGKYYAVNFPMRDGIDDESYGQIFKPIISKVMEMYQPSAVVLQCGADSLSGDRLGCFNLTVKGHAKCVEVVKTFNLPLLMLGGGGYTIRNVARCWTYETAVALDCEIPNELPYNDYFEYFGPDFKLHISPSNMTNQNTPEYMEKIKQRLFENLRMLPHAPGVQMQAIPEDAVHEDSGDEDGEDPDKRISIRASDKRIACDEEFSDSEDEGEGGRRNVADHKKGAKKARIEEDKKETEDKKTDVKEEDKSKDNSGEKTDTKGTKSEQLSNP

[8] = target: Histone deacetylase 3 (Homo sapiens) (UniProt O15379); test: Inhibition of HDAC3 in human HeLa-S3 cell lysates assessed as remaining activity at […] preincubated for 15 mins followed by HDAC-Glo substrate addition measured after 30 to 40 mins by […] relative to control
Sequence of Histone deacetylase 3 (Homo sapiens) (O15379 whole entry): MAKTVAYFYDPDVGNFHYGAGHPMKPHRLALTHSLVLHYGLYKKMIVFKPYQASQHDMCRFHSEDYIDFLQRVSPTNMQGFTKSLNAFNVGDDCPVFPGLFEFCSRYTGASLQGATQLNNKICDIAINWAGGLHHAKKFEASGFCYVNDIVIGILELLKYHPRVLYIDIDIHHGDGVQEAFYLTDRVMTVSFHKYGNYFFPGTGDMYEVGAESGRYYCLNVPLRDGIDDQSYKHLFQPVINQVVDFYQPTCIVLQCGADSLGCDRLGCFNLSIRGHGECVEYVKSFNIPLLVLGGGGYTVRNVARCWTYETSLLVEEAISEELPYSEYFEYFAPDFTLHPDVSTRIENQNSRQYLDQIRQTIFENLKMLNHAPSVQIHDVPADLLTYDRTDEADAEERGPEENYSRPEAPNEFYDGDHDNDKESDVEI

[9] = target: T2, Protein deacetylase HDAC6 (Homo sapiens) (UniProt Q9UBN7); test: Inhibition of HDAC6 in human HeLa-S3 cell lysates assessed as remaining activity at […] preincubated for 15 mins followed by HDAC-Glo substrate addition measured after 30 to 40 mins by […] relative to control
T2 sequence (whole entry): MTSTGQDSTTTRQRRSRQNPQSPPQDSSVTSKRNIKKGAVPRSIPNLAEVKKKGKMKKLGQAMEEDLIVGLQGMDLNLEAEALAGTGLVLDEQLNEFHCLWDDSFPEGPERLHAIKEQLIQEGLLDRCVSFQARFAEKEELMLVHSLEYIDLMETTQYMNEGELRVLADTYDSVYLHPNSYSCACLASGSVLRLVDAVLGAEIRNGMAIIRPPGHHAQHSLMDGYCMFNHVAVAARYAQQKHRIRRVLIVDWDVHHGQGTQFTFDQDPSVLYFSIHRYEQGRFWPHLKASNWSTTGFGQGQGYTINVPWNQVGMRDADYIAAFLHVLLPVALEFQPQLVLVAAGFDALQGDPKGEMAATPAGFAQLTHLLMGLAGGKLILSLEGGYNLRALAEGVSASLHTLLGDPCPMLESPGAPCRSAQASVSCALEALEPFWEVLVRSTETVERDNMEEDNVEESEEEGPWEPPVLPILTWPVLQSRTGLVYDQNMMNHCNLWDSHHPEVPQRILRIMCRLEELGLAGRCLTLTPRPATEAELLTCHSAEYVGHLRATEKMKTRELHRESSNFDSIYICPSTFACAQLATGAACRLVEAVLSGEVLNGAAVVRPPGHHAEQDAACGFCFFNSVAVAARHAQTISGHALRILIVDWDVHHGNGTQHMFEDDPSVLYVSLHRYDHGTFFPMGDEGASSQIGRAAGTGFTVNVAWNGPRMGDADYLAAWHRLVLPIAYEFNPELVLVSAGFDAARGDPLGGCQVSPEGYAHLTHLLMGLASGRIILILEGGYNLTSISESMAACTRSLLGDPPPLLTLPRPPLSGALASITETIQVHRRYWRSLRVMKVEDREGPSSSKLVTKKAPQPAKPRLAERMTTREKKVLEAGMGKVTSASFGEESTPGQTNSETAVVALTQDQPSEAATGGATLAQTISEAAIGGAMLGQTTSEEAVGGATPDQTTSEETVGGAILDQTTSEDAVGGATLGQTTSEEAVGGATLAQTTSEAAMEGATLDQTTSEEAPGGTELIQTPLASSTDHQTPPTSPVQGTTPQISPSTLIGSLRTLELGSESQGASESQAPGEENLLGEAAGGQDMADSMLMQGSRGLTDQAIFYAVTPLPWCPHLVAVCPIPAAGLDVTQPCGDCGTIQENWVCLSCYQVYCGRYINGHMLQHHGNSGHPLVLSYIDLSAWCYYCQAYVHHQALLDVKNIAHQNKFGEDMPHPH

U-937 [10] = test: Cytotoxicity against human U937 cells assessed as decrease in cell viability after 44 hrs by MTT assay; type: functional, cell-based; settings: u-937
U-937 [11] = test: Cytotoxicity against human U937 cells assessed as cell viability at 6.4 x 10^-5 M after 44 hrs by MTT assay relative to control; type: functional; settings: U-937, 44 h, read-out: Activity
U-937 [12] = test: Cytotoxicity against human U937 cells assessed as cell viability at 3.2 x 10^-5 M after 44 hrs by MTT assay relative to control; type: functional; settings: U-937, 44 h, read-out: Activity
U-937 [13] = test: Cytotoxicity against human U937 cells assessed as cell viability at 1.6 x 10^-5 M after 44 hrs by MTT assay relative to control; type: functional; settings: U-937, 44 h, read-out: Activity
U-937 [14] = test: Cytotoxicity against human U937 cells assessed as cell viability at 8 x 10^-6 M after 44 hrs by MTT assay relative to control; type: functional; settings: U-937, 44 h, read-out: Activity
U-937 [15] = test: Cytotoxicity against human U937 cells assessed as cell viability at 4 x 10^-6 M after 44 hrs by MTT assay relative to control; type: functional; settings: U-937, 44 h, read-out: Activity
U-937 [16] = test: Cytotoxicity against human U937 cells assessed as cell viability at 2 x 10^-6 M after 44 hrs by MTT assay relative to control; type: functional; settings: U-937, 44 h, read-out: Activity
Jurkat [17] = test: Cytotoxicity against human Jurkat cells assessed as cell viability at 1 uM after 44 hrs by MTT assay relative to control; type: functional; settings: read-out: Activity
Jurkat [18] = test: Cytotoxicity against human Jurkat cells assessed as cell viability at 10 uM after 44 hrs by MTT assay relative to control; type: functional; settings: read-out: Activity

| SMILES | IC50 (Histone deacetylase) | Activity [1] | Activity [2] | Activity [3] | Activity [4] | Activity [5] | Activity [6] | Activity [7] | Activity [8] | Activity [9] | EC50 (U-937 [10]) | viability at 64 µM (U-937 [11]) | viability at 32 µM (U-937 [12]) | viability at 16 µM (U-937 [13]) | viability at 8 µM (U-937 [14]) | viability at 4 µM (U-937 [15]) | viability at 2 µM (U-937 [16]) | viability at 1 µM (Jurkat [17]) | viability at 10 µM (Jurkat [18]) |
| --- | --- | --- | --- | --- | --- | --- | --- | --- | --- | --- | --- | --- | --- | --- | --- | --- | --- | --- | --- |
| CC(CCCC(=O)Nc1ccccc1)CCC(=O)NO (centres undefined) | 3.3 µM | 17% | 38% | 60% | 79% | 91% | 75% | 90% | 78% | 26% |  |  |  |  |  |  |  |  |  |
| CCCCC(CCCC(=O)Nc1ccccc1)CCC(=O)NO (centres undefined) |  |  |  |  |  |  |  |  |  |  | 34 µM | 24% | 54% | 80% | 87% | 100% | 100% | 98% | 62% |
